Calls of active or inactive are those of the source. The calls are words filed in the database; no cut-off is given here.
Experiments:
[1] = Inhibition of delta14 Arf5 activation stimulated by Sec7 domain of BIG1
[2] = organism: Homo sapiens; assay: Effect on activation of human RhoG/TriD1 at 150 uM
How it was run: (§1)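 Specificity panel: each small GTPase (1 μM, GST-fused RhoG or RhoA) with its GEF (50 nM; DH1 domain of TRIO or DH domain of GEF337), with or without 150 μM inhibitor. Exchange started with 2 μM mGTP and followed by time-resolved fluorescence.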

[3] = system: HeLa; assay: Dispersion of cis golgi marker betaCoP in human HeLa cells at 100 uM for 2 hrs; format: functional, cell-based
How it was run: (§2)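 HeLa cells were exposed 2 h to 100 μM compound, with 0.5% DMSO as vehicle control, then fixed. Primary antibody was applied overnight at 4°C in PBS/0.25% BSA/0.01% Tween 20/0.01% saponin: TGN46 1:200, βCOP 1:100, KDEL receptor 1:500. Alexa 488 secondary was applied 20 min at room temperature. Marker localisation was imaged by confocal microscopy.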

[4] = system: HeLa; assay: Dispersion of cis golgi marker KDEL in human HeLa cells at 100 uM for 2 hrs; format: functional, cell-based; how it was run: as §2
[5] = Inhibition of delta17 Arf1 activation stimulated by Sec7 domain of BIG1
[6] = biological target: ADP-ribosylation factor 1 (Homo sapiens) (UniProt P84077); assay: Reduction in nucleotide exchange on Arf1 using ARNO4M
ADP-ribosylation factor 1 (Homo sapiens), sequence (P84077 whole entry, the tested form may be a part): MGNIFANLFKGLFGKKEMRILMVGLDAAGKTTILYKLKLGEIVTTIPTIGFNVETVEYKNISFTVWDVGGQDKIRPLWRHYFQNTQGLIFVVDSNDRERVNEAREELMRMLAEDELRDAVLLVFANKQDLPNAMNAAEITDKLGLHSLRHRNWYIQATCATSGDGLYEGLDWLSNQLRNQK
How it was run: (§3)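 [Δ17]Arf1 lacking its N-terminal helix, GDP-loaded, with the BFA-sensitised Sec7 domain of human ARNO (4 mutations). Inhibitor was preincubated 5 min, then GTP or mGTP was added. Apparent rate constants were fitted. Means ± SD of ≥3 independent experiments.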

[7] = biological target: ADP-ribosylation factor 6 (Homo sapiens) (UniProt P62330); assay: Inhibition of ARNO-stimulated nucleotide exchange of Arf6
ADP-ribosylation factor 6 (Homo sapiens), sequence (P62330 whole entry, the tested form may be a part, canonical isoform): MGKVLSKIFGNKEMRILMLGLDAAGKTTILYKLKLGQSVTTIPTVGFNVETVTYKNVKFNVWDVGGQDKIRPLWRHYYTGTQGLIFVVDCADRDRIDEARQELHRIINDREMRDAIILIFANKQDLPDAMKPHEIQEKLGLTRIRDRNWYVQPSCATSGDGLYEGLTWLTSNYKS
How it was run: (§4)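 GDP-loaded Arf isoforms truncated of the N-terminal helix (1 μM) with 50 nM Sec7 GEF. Runs were done with or without 150 μM inhibitor, preincubated 5 min, at 37°C in Tris pH 8/NaCl/MgCl2/2-mercaptoethanol buffer. Reaction was started with 2 μM mGTP and nucleotide exchange followed by time-resolved fluorescence.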

[8] = system: MDCK; assay: Increase in rate of migration of MDCK cells expressing wild type ARNO relative to non-induced wild type ARNO cells; format: functional, Canis lupus familiaris
How it was run: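 MDCK cells stably carrying N-terminal c-myc wt-ARNO under a tetracycline-repressible transactivator, grown on collagen I (3 μg/ml). Confluent monolayers were scratch-wounded, then kept in MEM/5% FBS with 20 ng/ml doxycycline (repressed) or without it (induced). Time-lapse imaging every 5 min for 16 h at 37°C, 5% CO2. Wound-area rate (μm2/h) was taken over 1-h intervals for 8 h; mean ± SD, ≥3 experiments.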

[9] = Inhibition of mGDP/GTP exchange on delta17 Arf1 at 150 uM
[10] = Inhibition of GTP binding to Arf-ARNO complex
How it was run: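 Nucleotide-free Arf1/ARNO complex made by removing GDP with alkaline phosphatase (20 units) plus 2 mM EDTA. GTP binding to the complex (0.2 μM) started with 1 μM mGTP, with or without 150 μM inhibitor. Mant fluorescence read at 37°C in Tris pH 8 buffer with MgCl2; mean ± SD of ≥3 experiments.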

[11] = system: MDCK; assay: Inhibition of rate of migration in MDCK cells expressing wild type ARNO; format: functional, cell-based; conditions: Canis lupus familiaris
How it was run: (§5)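 MDCK cells carrying tetracycline-repressible myc-wt-ARNO were grown as monolayers on collagen I and scratch-wounded. Cells were kept in MEM/5% FBS with or without compound. Doxycycline at 20 ng/ml repressed the transgene (endogenous ARNO only); without it, wt-ARNO was expressed. Wound closure was imaged every 5 min for 16 h at 37°C. Rate (μm2/h) was taken from hourly area increments over 8 h. Means ± SD of ≥3 experiments.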

[12] = system: MDCK; assay: Inhibition of rate of migration of MDCK cells expressing endogenous levels of ARNO; format: functional, cell-based; conditions: Canis lupus familiaris; how it was run: as §5
[13] = Inhibition of mGTP/GTP exchange on delta17 Arf1 at 150 uM
[14] = organism: Homo sapiens; assay: Effect on activation of human RhoA/Gef337 at 150 uM; how it was run: as §1
[15] = biological target: ADP-ribosylation factor 1 (Homo sapiens) (UniProt P84077); assay: Inhibition of ARNO-stimulated nucleotide exchange of Arf1; how it was run: as §4
[16] = system: HeLa; assay: Inhibition of endogenous Arf activation in human HeLa cells; format: cell-based
How it was run: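 Activation of endogenous Arf proteins in HeLa cells was measured by pull-down of GTP-loaded Arf through binding to the GGA3 effector.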

[17] = system: HeLa; assay: Dispersion of trans golgi marker TGN46 in human HeLa cells at 100 uM for 2 hrs; format: functional, cell-based; how it was run: as §2
[18] = organism: Homo sapiens; assay: (§6) Inhibition of human Arf-GDP-ARNO complex at 100 uM by fluorescence anisotropy
How it was run: (§7)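 Alexa 488 N-terminally labelled [Δ17]Arf1-GDP was held at 10 nM and titrated by serial dilution of wild-type ARNO Sec7, starting at 400 μM, with or without 100 μM inhibitor.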

[19] = biological target: ADP-ribosylation factor 5 (Homo sapiens) (UniProt P84085); assay: Inhibition of ARNO-stimulated nucleotide exchange of Arf5; how it was run: as §4
ADP-ribosylation factor 5 (Homo sapiens), sequence (P84085 whole entry): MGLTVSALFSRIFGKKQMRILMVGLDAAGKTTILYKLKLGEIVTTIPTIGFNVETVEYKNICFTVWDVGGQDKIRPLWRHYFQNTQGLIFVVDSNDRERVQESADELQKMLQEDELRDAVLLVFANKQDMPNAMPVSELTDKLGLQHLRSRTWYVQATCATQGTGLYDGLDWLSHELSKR

[20] = Inhibition of delta17 Arf1 using ARNO4M; conditions: read-out: Ki app; how it was run: as §3
[21] = as §6; how it was run: as §7

With `O=[N+]([O-])c1ccc(Nc2c([N+](=O)[O-])ccc3c2=NC2(CCCCC2)N=3)cc1` the Activity [1] was “Active”, the Activity [2] was 0.003 s⁻¹ and the Activity [3] was “Active”. For the same compound, the Activity [4] was “Active”, the Activity [5] was “Active” and the Kapp [6] was 0.0078 s⁻¹. The Activity [7] was “inactive”, the Activity [8] was 54% and the Kapp [9] was 0.0004 s⁻¹. For the same compound, the Kapp [10] was 0.085 s⁻¹, the Activity [11] was “Active” and the Activity [12] was “Active”. The Kapp [13] was 0.0005 s⁻¹, the Activity [14] was 0.0028 s⁻¹ and the Activity [15] was “Active”. The Activity [16] was “Active”, the Activity [17] was “Active” and the Activity [18] was “inactive”. The Activity [19] was “Active”.
With `C[C@H]1CCC/C=C/[C@@H]2C[C@H](O)C[C@H]2[C@H](O)/C=C/C(=O)O1` [BREFELDIN A] the Ki [20] was 15 µM, the Activity [3] was “Active” and the Activity [4] was “Active”. For the same compound, the Kd [21] was 8.6 µM.

— ChEMBL document CHEMBL1142234, “Structure-based discovery of an inhibitor of Arf activation by Sec7 domains through targeting of protein-protein complexes” (Proc Natl Acad Sci U S A, 2007)
